Results: ChEMBL document CHEMBL2057084, “Discovery of benzylisothioureas as potent divalent metal transporter 1 (DMT1) inhibitors” (Bioorg Med Chem Lett, 2012)
Calls of active or inactive are those of the source. No cut-off for these calls is given here.

Legend:
[1] = Inhibition of human DMT1B-IRE expressed in CHO cells assessed as blockage of ferrous influx after 20 mins by calcein fluorescence quenching method; type: cell-based
Outline: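 Calcein fluorescence quench assay for DMT1 (conditions detailed in supplementary data); IC50s are the average of at least two independent determinations.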

[2] = Apparent permeability across apical to basolateral side in human Caco2 cells; type: ADME, cell-based; conditions: Caco-2
Outline: (§1)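 Caco-2 cell monolayers; apparent permeability measured in both directions (apical→basolateral and basolateral→apical); […].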

[3] = Apparent permeability across basolateral to apical side in human Caco2 cells; type: ADME, cell-based; conditions: Caco-2; outline: as §1
[4] = molecular target: T1, Natural resistance-associated macrophage protein 1 (Homo sapiens, UniProt P49279); assay: Inhibition of NRAMP1 expressed in CHO cells; type: cell-based
T1 sequence (P49279 whole entry): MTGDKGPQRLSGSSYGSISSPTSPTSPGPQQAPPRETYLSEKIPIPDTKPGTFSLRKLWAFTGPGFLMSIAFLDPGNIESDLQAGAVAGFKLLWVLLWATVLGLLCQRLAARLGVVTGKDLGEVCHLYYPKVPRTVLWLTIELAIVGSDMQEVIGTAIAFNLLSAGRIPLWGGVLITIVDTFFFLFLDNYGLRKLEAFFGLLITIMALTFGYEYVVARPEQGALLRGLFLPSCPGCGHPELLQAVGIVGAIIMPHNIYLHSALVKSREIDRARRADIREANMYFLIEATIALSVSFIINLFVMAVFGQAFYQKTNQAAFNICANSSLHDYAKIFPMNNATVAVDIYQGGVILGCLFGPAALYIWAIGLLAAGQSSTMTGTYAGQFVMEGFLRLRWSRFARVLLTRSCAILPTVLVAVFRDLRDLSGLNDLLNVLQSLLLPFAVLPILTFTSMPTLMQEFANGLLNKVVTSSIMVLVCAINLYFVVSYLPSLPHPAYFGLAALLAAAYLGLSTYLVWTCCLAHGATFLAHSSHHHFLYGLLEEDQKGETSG

Rattus norvegicus [5] = assay: Toxicity in acute weanling rat model at 25 to 50 mg/kg, po; type: organism-based; design: dose 25-50 mg/kg, route oral; conditions: in vivo
Outline: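 Rats in the acute iron hyperabsorption study (anemic, conscious) dosed po at 25 or 50 mg/kg in 5% DMSO, 10% EtOH, 30% PEG400, 35% propylene glycol, 20% water; clinical observations recorded during the study.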

Rattus norvegicus [6] = assay: Inhibition of intestinal iron uptake in po dosed acute weanling rat model of iron hyperabsorption assessed as decrease of serum iron level administered after 1 hr post iron challenge; type: functional, organism-based
Outline: (§2)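 Anemic conscious rats ([…], serum iron <50 µg/dL); test article dosed po in 5% DMSO, 10% EtOH, 30% PEG400, 35% propylene glycol, 20% water; 1 h later oral challenge of 1 mg/kg Fe2+ as ferrous sulfate; serum iron measured 1 h after challenge; 8 animals per group, mean ± SEM; one-way ANOVA with Dunnett's test versus vehicle group.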

Rattus norvegicus [7] = assay: Inhibition of intestinal iron uptake in acute weanling rat model of iron hyperabsorption assessed as decrease of serum iron level at 50 mg/kg, po administered after 1 hr post iron challenge; type: functional, organism-based; design: dose 50 mg/kg; outline: as §2
Rattus norvegicus [8] = assay: Inhibition of intestinal iron uptake in acute weanling rat model of iron hyperabsorption assessed as decrease of serum iron level at 25 mg/kg, po administered after 1 hr post iron challenge; type: functional, organism-based; design: dose 25 mg/kg; outline: as §2
Rattus norvegicus [9] = assay: Inhibition of intestinal iron uptake in acute weanling rat model of iron hyperabsorption assessed as decrease of serum iron level at 50 mg/kg, po administered after 1 hr post iron challenge relative to control; type: functional; outline: as §2

SMILES	IC50 [1] [µM]	Papp A→B [2] [×10⁻⁶ cm/s]	Papp B→A [3] [×10⁻⁶ cm/s]	IC50 [4] [µM]	Activity (Rattus norvegicus [5])	inhibition (Rattus norvegicus [6])	inhibition (Rattus norvegicus [7])	inhibition (Rattus norvegicus [8])	fold change (FC) (Rattus norvegicus [9])
Br.N=C(N)SCc1cccc2c1oc1c(CSC(=N)N)cccc12	0.05	< 0.1	0.2	> 10					
Br.N=C(N)SCc1cccc2c1-c1c(CSC(=N)N)cccc1-2	0.1	< 0.1	0.4	> 10					
Br.N=C(N)SCc1cc(F)ccc1Oc1cc(Cl)ccc1CSC(=N)N	0.34	0.2	0.9	> 10					
Br.N=C(N)SCc1ccccc1Sc1ccc(F)cc1CSC(=N)N	0.15	0.3	0.2	> 10					
Br.N=C(N)SCc1ccccc1Sc1cc(F)c(F)cc1CSC(=N)N	0.32	1.3	1.4	> 10					
N=C(N)SCc1cc(Cl)ccc1Oc1ccc([N+](=O)[O-])cc1CSC(=N)N	2.89			> 10					
Br.N=C(N)SCc1cc(F)ccc1Sc1cc(F)c(F)cc1CSC(=N)N	0.6	< 0.1	0.2	> 10					
Br.N=C(N)SCc1cc(F)ccc1Oc1cc(F)ccc1CSC(=N)N	0.84	< 0.1	0.4	> 10					
Br.N=C(N)SCc1cc(F)ccc1Sc1ccc([N+](=O)[O-])cc1CSC(=N)N	0.08	0.1	0.2	> 10	Non-toxic	Dose-dependent effect	Active	Active	
N=C(N)SCc1cccc2c1-c1c(CSC(=N)N)cccc1C2=O	> 15			> 10					
Br.CN(C)S(=O)(=O)c1ccc(Sc2ccc(F)cc2CSC(=N)N)c(CSC(=N)N)c1	0.95	< 0.1	0.1	> 10					
Br.N=C(N)SCc1cc(F)ccc1Sc1ccc(C(F)(F)F)cc1CSC(=N)N	0.69	0.1	3.8	> 10					
N=C(N)SCc1cccc2c1sc1c(CSC(=N)N)cc(F)cc12	0.09			> 10					
N=C(N)SCc1ccccc1C(=O)c1ccc(F)cc1CSC(=N)N	0.58			> 10					
N=C(N)SCc1ccccc1C(=O)c1ccc(Cl)cc1CSC(=N)N	2.92			> 10					
Br.N=C(N)SCc1cc(F)cc2c1sc1c(CSC(=N)N)cc(Cl)cc12	0.04	0.5	0.2	> 10					
Br.N=C(N)SCc1ccccc1C(=O)c1cc([N+](=O)[O-])ccc1CSC(=N)N	0.37	0.1	0.7	> 10					
N=C(N)SCc1cccc2c1oc1c(CSC(=N)N)cc(F)cc12	0.02			> 10					
N=C(N)SCc1cccc2cc3cccc(CSC(=N)N)c3nc12	0.29	0.2	0.5	> 10					
Br.N=C(N)SCc1cccc2c1sc1c(CSC(=N)N)cccc12	0.26	< 0.1	< 0.1	> 10					
Br.CS(=O)(=O)c1ccc(Sc2ccc(F)cc2CSC(=N)N)c(CSC(=N)N)c1	0.29	< 0.1	0.1	> 10					
N=C(N)SCc1ccccc1Oc1cc(Cl)ccc1CSC(=N)N	15			> 10					
N=C(N)SCc1ccccc1C(=O)c1cc(Cl)ccc1CSC(=N)N	5.2			> 10					
N=C(N)SCc1cccc2c1Oc1c(CSC(=N)N)cccc1S2	0.15			> 10					
Br.N=C(N)SCc1c(Br)ccc2c1sc1c(CSC(=N)N)c(Br)ccc12	0.86	4	2	> 10					

SMILES	IC50 [1] [µM]	Papp A→B [2] [×10⁻⁶ cm/s]	Papp B→A [3] [×10⁻⁶ cm/s]	IC50 [4] [µM]	Activity (Rattus norvegicus [5])	inhibition (Rattus norvegicus [6])	inhibition (Rattus norvegicus [7])	inhibition (Rattus norvegicus [8])	fold change (FC) (Rattus norvegicus [9])
Br.N=C(N)SCc1c(F)ccc2c1oc1c(CSC(=N)N)c(F)ccc12	0.09	5	1	> 10					
N=C(N)SCc1cc(F)ccc1Oc1ccc([N+](=O)[O-])cc1CSC(=N)N	0.16			> 10					
Br.N=C(N)SCc1ccccc1Sc1ccccc1CSC(=N)N	0.18	0.1	1.4	> 10	Non-toxic	Dose-dependent effect	Active		
Br.COc1ccc(Sc2ccc(F)cc2CSC(=N)N)c(CSC(=N)N)c1	0.53	2.4	2.4	> 10					
Cc1ccc(CSC(=N)N)c(Sc2ccc(F)cc2CSC(=N)N)c1	1.45			> 10					
Br.N=C(N)SCc1ccccc1Sc1cc(F)ccc1CSC(=N)N	0.51	0.3	0.2	> 10					
Br.N=C(N)SCc1ccccc1Oc1ccccc1CSC(=N)N	0.34	0.1	0.2	> 10	Non-toxic	Dose-dependent effect	Active	Active	8
N=C(N)SCc1cccc2sc3cccc(CSC(=N)N)c3c12	5.04			> 10					
N=C(N)SCc1ccccc1Oc1ccc(Cl)cc1CSC(=N)N	1.13			> 10					
Br.N=C(N)SCc1cccc2c1sc1c(CSC(=N)N)c(Br)ccc12	0.75	1.3	0.2	> 10					
Br.N=C(N)SCc1cc(F)ccc1Sc1ccc(F)cc1CSC(=N)N	0.15	0.4	0.4	> 10					
Br.N=C(N)SCc1cccc2c1C(=O)c1c(CSC(=N)N)cccc1-2	0.58	0.4	0.3	> 10					
CN(c1ccccc1CSC(=N)N)c1ccccc1CSC(=N)N	0.73			> 10					
N=C(N)SCc1cc(Cl)ccc1Sc1ccc(Cl)cc1CSC(=N)N	3.02			> 10					
Br.N=C(N)SCc1cc(F)ccc1Oc1ccc(F)cc1CSC(=N)N	0.32	< 0.1	0.2	> 10					
N=C(N)SCc1ccccc1Sc1ccc(N)cc1CSC(=N)N	0.91			> 10					
Br.N=C(N)SCc1c(Cl)ccc2c1oc1c(CSC(=N)N)c(Cl)ccc12	0.27	< 0.1	0.4	> 10					
N=C(N)SCc1cc(F)ccc1Sc1c(CSC(=N)N)cccc1[N+](=O)[O-]	4.15			> 10					
N=C(N)SCc1ccccc1C(=O)c1cc(F)ccc1CSC(=N)N	2.02			> 10					
Br.Cc1ccc(Sc2ccccc2CSC(=N)N)c(CSC(=N)N)c1	0.49	1.5	1.4	> 10					
Br.N=C(N)SCc1c(Br)ccc2c1oc1c(CSC(=N)N)c(Br)ccc12	0.11	0.2	0.1	> 10					
COc1ccc(Sc2ccccc2CSC(=N)N)c(CSC(=N)N)c1	1.44			> 10					
Cc1cc(C)c(CSC(=N)N)c(C)c1CSC(=N)N	0.29	0.9	1.2						
Cc1cccc(CSC(=N)N)c1Sc1ccccc1CSC(=N)N	3.77			> 10					
